Converted amounts (≈) assume the structure as drawn.
Assays:
[1] = system: Enterococcus faecalis; test: Antibacterial activity against vancomycin resistant Enterococcus faecalis NCTC 12201 assessed as bacterial growth inhibition incubated for overnight by microbroth dilution method; assay type: functional
Procedure, shortened: (§1)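 Microbroth dilution in Tryptic Soy Broth. DMSO stocks were diluted in TSB as 2-fold series. Overnight TSB cultures were back-diluted to OD 0.01 and mixed 1:1 with compound. Incubation was overnight at 37 °C. MIC is the lowest concentration with no visible growth (<0.1 OD600). DMSO at equivalent concentrations was checked.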

[2] = system: Klebsiella pneumoniae; test: Synergistic antibacterial activity against […] Klebsiella pneumoniae M6 assessed as rifampicin MIC at <=0.25 times MIC incubated for overnight by microbroth dilution checkerboard assay; assay type: functional
Procedure, shortened: (§2)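 Checkerboard run under the MIC conditions (TSB, overnight, 37 °C). Antibiotic and lipoguanidine 2-fold series were combined on one plate before bacteria were added. Growth/no-growth was scored as for the MIC (<0.1 OD600). Single-agent MICs were measured on the same plates. Three independent repeats were done.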

[3] = system: Pseudomonas aeruginosa; test: Synergistic antibacterial activity against Pseudomonas aeruginosa PAO1 assessed as fold change in rifampicin MIC at <=0.25 times MIC incubated for overnight by microbroth dilution checkerboard assay relative to rifampicin alone; assay type: functional
Procedure, shortened: (§3)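 Checkerboard microdilution in Tryptic Soy Broth, run like the MIC assay. Overnight TSB cultures were back-diluted to OD 0.01 and added 1:1 to the combined two-fold series of both agents, then incubated overnight at 37 °C. Growth/no-growth was called at <0.1 OD600. MICs alone were read on the same plates. FIC index came from the most synergistic well; three independent repeats, mean ± SD.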

[4] = system: Acinetobacter baumannii; test: Synergistic antibacterial activity against Acinetobacter baumannii AYE assessed as fold change in rifampicin MIC at <=0.25 times MIC incubated for overnight by microbroth dilution checkerboard assay relative to rifampicin alone; assay type: functional
Procedure, shortened: (§4)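 Checkerboard microdilution under MIC conditions (TSB, overnight, 37 °C). Two-fold series of each agent were combined on one plate before bacteria were added, and single-agent MICs were measured on the same plate. FIC = sum of combination MIC/alone MIC for each agent, taken from the most synergistic well. Three independent repeats, mean ± SD. ≤0.5 was taken as strong synergy and 0.5–<1 as weak.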

[5] = system: Acinetobacter baumannii; test: Synergistic antibacterial activity against Acinetobacter baumannii ATCC 17978 assessed as fold change in rifampicin MIC at <=0.25 times MIC incubated for overnight by microbroth dilution checkerboard assay relative to rifampicin alone; assay type: functional; procedure, shortened: as §4
[6] = system: Acinetobacter baumannii; test: Antibacterial activity against Acinetobacter baumannii ATCC 17978 assessed as bacterial growth inhibition incubated for overnight by microbroth dilution method; assay type: functional
Procedure, shortened: (§5)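 Broth microdilution in Tryptic Soy Broth. DMSO stocks were diluted in TSB as 2-fold series. Overnight TSB cultures were back-diluted to OD 0.01 and mixed 1:1 with compound. Incubation was overnight at 37 °C. MIC was the lowest concentration without visible growth (<0.1 OD600). DMSO vehicle was checked at equivalent concentrations.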

[7] = system: Staphylococcus aureus; test: Antibacterial activity against methicillin resistant Staphylococcus aureus USA 300 assessed as bacterial growth inhibition incubated for overnight by microbroth dilution method; assay type: functional; procedure, shortened: as §1
[8] = system: Klebsiella pneumoniae; test: Antibacterial activity against Klebsiella pneumoniae M6 assessed as bacterial growth inhibition incubated for overnight by microbroth dilution method
[9] = system: Pseudomonas aeruginosa; test: Antibacterial activity against Pseudomonas aeruginosa PAO1 assessed as bacterial growth inhibition incubated for overnight by microbroth dilution method; assay type: functional; procedure, shortened: as §5
[10] = system: Staphylococcus aureus; test: Antibacterial activity against methicillin resistant Staphylococcus aureus NCTC 13616 assessed as bacterial growth inhibition incubated for overnight by microbroth dilution method; assay type: functional; procedure, shortened: as §1
[11] = system: Escherichia coli; test: Antibacterial activity against Escherichia coli NCTC 12923 assessed as bacterial growth inhibition incubated for overnight by microbroth dilution method; assay type: functional; procedure, shortened: as §5
[12] = system: Pseudomonas aeruginosa; test: Antibacterial activity against Pseudomonas aeruginosa NCTC 13437 assessed as bacterial growth inhibition incubated for overnight by microbroth dilution method; assay type: functional; procedure, shortened: as §5
[13] = system: Staphylococcus aureus; test: Antibacterial activity against methicillin sensitive Staphylococcus aureus ATCC 9144 assessed as bacterial growth inhibition incubated for overnight by microbroth dilution method; assay type: functional; procedure, shortened: as §1
[14] = system: Enterococcus faecium; test: Antibacterial activity against vancomycin resistant Enterococcus faecium NCTC 12204 assessed as bacterial growth inhibition incubated for overnight by microbroth dilution method; assay type: functional; procedure, shortened: as §1
[15] = system: Escherichia coli; test: Synergistic antibacterial activity against Escherichia coli NCTC 12923 assessed as fold change in rifampicin MIC at <=0.25 times MIC incubated for overnight by microbroth dilution checkerboard assay relative to rifampicin alone; assay type: functional; procedure, shortened: as §4
[16] = system: Acinetobacter baumannii; test: Synergistic antibacterial activity against Acinetobacter baumannii ATCC 17978 assessed as rifampicin MIC at <=0.25 times MIC incubated for overnight by microbroth dilution checkerboard assay; assay type: functional; procedure, shortened: as §4
[17] = system: Pseudomonas aeruginosa; test: Synergistic antibacterial activity against Pseudomonas aeruginosa NCTC 13437 assessed as fold change in rifampicin MIC at <=0.25 times MIC incubated for overnight by microbroth dilution checkerboard assay relative to rifampicin alone; assay type: functional; procedure, shortened: as §3
[18] = system: Enterococcus faecalis; test: Antibacterial activity against vancomycin sensitive Enterococcus faecalis NCTC 775 assessed as bacterial growth inhibition incubated for overnight by microbroth dilution method
[19] = system: Klebsiella pneumoniae; test: Antibacterial activity against ESBL Klebsiella pneumoniae NCTC 13368 assessed as bacterial growth inhibition incubated for overnight by microbroth dilution method
[20] = system: Klebsiella pneumoniae; test: Synergistic antibacterial activity against Klebsiella pneumoniae NCTC 13368 assessed as rifampicin MIC at <=0.25 times MIC incubated for overnight by microbroth dilution checkerboard assay; assay type: functional; procedure, shortened: as §4
[21] = system: Pseudomonas aeruginosa; test: Synergistic antibacterial activity against Pseudomonas aeruginosa NCTC 13437 assessed as rifampicin MIC at <=0.25 times MIC incubated for overnight by microbroth dilution checkerboard assay; assay type: functional; procedure, shortened: as §3
[22] = system: Pseudomonas aeruginosa; test: Synergistic antibacterial activity against Pseudomonas aeruginosa PAO1 assessed as rifampicin MIC at <=0.25 times MIC incubated for overnight by microbroth dilution checkerboard assay; assay type: functional; procedure, shortened: as §3
[23] = system: Acinetobacter baumannii; test: Antibacterial activity against Acinetobacter baumannii AYE assessed as bacterial growth inhibition incubated for overnight by microbroth dilution method; assay type: functional; procedure, shortened: as §5
[24] = system: Acinetobacter baumannii; test: Synergistic antibacterial activity against Acinetobacter baumannii AYE assessed as rifampicin MIC at <=0.25 times MIC incubated for overnight by microbroth dilution checkerboard assay; assay type: functional; procedure, shortened: as §4
[25] = system: Staphylococcus aureus; test: Antibacterial activity against methicillin sensitive Staphylococcus aureus 1199B assessed as bacterial growth inhibition incubated for overnight by microbroth dilution method; assay type: functional; procedure, shortened: as §1
[26] = system: Klebsiella pneumoniae; test: Synergistic antibacterial activity against Klebsiella pneumoniae NCTC 13368 assessed as fold change in rifampicin MIC at <=0.25 times MIC incubated for overnight by microbroth dilution checkerboard assay relative to rifampicin alone; assay type: functional; procedure, shortened: as §2
[27] = system: Escherichia coli; test: Synergistic antibacterial activity against Escherichia coli NCTC 12923 assessed as rifampicin MIC at <=0.25 times MIC incubated for overnight by microbroth dilution checkerboard assay; assay type: functional; procedure, shortened: as §4
[28] = system: Erythrocyte; test: Hemolytic activity in human Red blood cells at 512 microg/ml measured after 1 hrs by absorbance based assay; assay type: toxicity, cell-based; conditions: dose 512 µg/ml
Procedure, shortened: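 Titrations in PBS were incubated with freshly collected human red blood cells for 1 h at 37 °C. Controls were 0.1% Triton-X-100 (full lysis) and PBS alone (no lysis). After centrifugation, supernatant OD550 was read. % haemolysis = (AP−AB)/(AC−AB)×100. Data are means and standard error of three biological replicates.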

| SMILES | MIC [1] [µg/mL] | MIC [2] [µg/mL] | fold change (FC) [3] | fold change (FC) [4] | fold change (FC) [5] | MIC [6] [µg/mL] | MIC [7] [µg/mL] | MIC [8] [µg/mL] | MIC [9] [µg/mL] | MIC [10] [µg/mL] | MIC [11] [µg/mL] | MIC [12] [µg/mL] | MIC [13] [µg/mL] | MIC [14] [µg/mL] | MIC [16] [µg/mL] | fold change (FC) [17] | MIC [18] [µg/mL] | MIC [19] [µg/mL] | MIC [20] [µg/mL] | MIC [21] [µg/mL] | other results |
| --- | --- | --- | --- | --- | --- | --- | --- | --- | --- | --- | --- | --- | --- | --- | --- | --- | --- | --- | --- | --- | --- |
| CCCCC/C=C\C/C=C\CCCCCCCCNC(=N)NCCCCNC(=N)N | 8 (≈ 19 µM) | ≤ 0.125 | >=4 | >=4 | >=4 | 32 (≈ 76.1 µM) | 4 (≈ 9.51 µM) | 32 (≈ 76.1 µM) | 64 (≈ 152 µM) | 4 (≈ 9.51 µM) | 8 (≈ 19 µM) | 64 (≈ 152 µM) | 4 (≈ 9.51 µM) | 8 (≈ 19 µM) | ≤ 0.125 | >=4 | 8 (≈ 19 µM) | > 64 | ≤ 0.125 | 4 | fold change (FC) [15]: >=4; MIC [22]: 2 µg/mL; MIC [23]: > 64 µg/mL; MIC [24]: ≤ 0.125 µg/mL; MIC [25]: 4 µg/mL (≈ 9.51 µM); fold change (FC) [26]: >=4; MIC [27]: 4 µg/mL |
| CCCCCCCCCCCCCCCCNC(=N)NCCCCN | 2 (≈ 5.64 µM) | 0.25 | >=4 | >=4 | >=4 | 4 (≈ 11.3 µM) | 2 (≈ 5.64 µM) | 8 (≈ 22.6 µM) | > 128 | 2 (≈ 5.64 µM) | 32 (≈ 90.2 µM) | > 128 | 2 (≈ 5.64 µM) | 2 (≈ 5.64 µM) | 0.25 | 0 | 2 (≈ 5.64 µM) | > 128 | 2 | 16 | Activity [28]: Toxic; MIC [22]: 2 µg/mL; MIC [23]: 32 µg/mL (≈ 90.2 µM); MIC [24]: ≤ 0.125 µg/mL; MIC [25]: 4 µg/mL (≈ 11.3 µM); fold change (FC) [26]: >=4 |
| NCCCCCCCCN=C(N)N | > 128 | 16 | 0 | >=4 | >=4 | > 128 | 128 (≈ 687 µM) | > 128 | > 128 | > 128 | 128 (≈ 687 µM) | > 128 | 128 (≈ 687 µM) | > 128 | 1 | 0 | > 128 | > 128 | 32 | 32 | fold change (FC) [15]: 0; MIC [22]: 32 µg/mL; MIC [23]: > 128 µg/mL; MIC [24]: 4 µg/mL; MIC [25]: > 128 µg/mL; fold change (FC) [26]: 0; MIC [27]: 16 µg/mL |

— ChEMBL document CHEMBL5357066, “Development of Novel Membrane Disrupting Lipoguanidine Compounds Sensitizing Gram-Negative Bacteria to Antibiotics” (ACS Med Chem Lett, 2024)
